Source: the M2OR odorant receptor database
Positions count from the first letter of the chain named.

Tests used:
Settings in all cases: stereoisomer not certain
[1] = biological target: T1, OR11H12 (Homo sapiens) (UniProt B2RN74)
T1 sequence (whole entry): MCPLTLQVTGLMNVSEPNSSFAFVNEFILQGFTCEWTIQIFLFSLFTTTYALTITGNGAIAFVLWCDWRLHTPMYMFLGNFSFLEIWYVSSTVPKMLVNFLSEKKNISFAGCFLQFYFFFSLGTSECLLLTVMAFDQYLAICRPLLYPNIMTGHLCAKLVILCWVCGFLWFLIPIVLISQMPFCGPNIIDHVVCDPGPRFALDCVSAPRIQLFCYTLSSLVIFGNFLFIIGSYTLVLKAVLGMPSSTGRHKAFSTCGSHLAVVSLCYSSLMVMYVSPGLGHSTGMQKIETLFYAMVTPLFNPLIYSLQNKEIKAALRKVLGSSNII
In short: (§1)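 Assay methods differ from source to source, frequently being transient luciferase assays in mammalian cell lines. For each receptor–molecule pair, the label responsive (active) applies when the original authors judged the measured signal statistically different from baseline, and non-responsive (inactive) applies otherwise.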

[2] = biological target: T2, OR11H2 (Homo sapiens) (UniProt Q8NH07)
T2 sequence (whole entry): T1 sequence (whole entry) with Q7H, T33S, T49I, W68R, C156Y, M181K, R199L, S269P
In short: as §1

[3] = biological target: T3, OR11H4 (Homo sapiens) (UniProt Q8NGC9)
T3 sequence (whole entry): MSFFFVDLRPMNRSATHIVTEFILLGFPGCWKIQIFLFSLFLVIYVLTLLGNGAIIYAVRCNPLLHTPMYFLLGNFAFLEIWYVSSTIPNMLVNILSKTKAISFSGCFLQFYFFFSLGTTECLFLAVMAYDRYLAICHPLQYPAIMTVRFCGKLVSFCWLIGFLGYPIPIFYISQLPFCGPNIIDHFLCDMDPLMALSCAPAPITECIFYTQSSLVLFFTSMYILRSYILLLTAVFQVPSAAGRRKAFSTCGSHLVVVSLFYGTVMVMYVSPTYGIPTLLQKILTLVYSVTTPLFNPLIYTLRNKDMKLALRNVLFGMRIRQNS
In short: as §1

[4] = biological target: T4, OR11H6 (Homo sapiens) (UniProt Q8NGC7)
T4 sequence (whole entry): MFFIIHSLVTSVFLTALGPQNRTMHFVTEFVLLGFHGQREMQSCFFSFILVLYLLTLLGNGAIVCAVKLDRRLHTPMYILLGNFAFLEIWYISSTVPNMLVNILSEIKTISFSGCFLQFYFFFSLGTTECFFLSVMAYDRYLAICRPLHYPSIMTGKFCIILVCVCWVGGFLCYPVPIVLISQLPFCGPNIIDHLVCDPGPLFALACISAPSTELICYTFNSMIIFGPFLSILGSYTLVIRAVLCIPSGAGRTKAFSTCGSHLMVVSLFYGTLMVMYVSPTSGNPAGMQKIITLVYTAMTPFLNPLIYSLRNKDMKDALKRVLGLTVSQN
In short: as §1

[5] = biological target: T5, OR11L1 (Homo sapiens) (UniProt Q8NGX0)
T5 sequence (whole entry): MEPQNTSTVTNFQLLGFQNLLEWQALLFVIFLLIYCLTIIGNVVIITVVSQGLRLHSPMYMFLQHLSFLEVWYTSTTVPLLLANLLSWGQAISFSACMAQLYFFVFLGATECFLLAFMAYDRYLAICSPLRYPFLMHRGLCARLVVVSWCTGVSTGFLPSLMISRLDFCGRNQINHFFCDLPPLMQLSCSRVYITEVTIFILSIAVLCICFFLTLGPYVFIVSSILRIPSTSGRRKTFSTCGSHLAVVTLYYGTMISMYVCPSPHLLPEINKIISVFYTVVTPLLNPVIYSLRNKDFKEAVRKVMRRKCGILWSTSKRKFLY
In short: as §1

[6] = biological target: T6, OR12D2 (Homo sapiens) (UniProt P58182)
T6 sequence (whole entry): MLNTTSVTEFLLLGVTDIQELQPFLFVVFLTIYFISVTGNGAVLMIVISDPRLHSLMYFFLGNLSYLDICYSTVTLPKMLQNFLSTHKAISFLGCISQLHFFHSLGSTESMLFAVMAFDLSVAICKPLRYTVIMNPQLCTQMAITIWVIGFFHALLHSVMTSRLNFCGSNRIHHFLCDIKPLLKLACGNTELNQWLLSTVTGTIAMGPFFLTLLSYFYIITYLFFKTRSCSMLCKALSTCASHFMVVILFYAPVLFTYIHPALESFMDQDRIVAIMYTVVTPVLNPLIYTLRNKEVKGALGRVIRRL
In short: as §1

[7] = biological target: T7, OR12D3 (Homo sapiens) (UniProt Q9UGF7)
T7 sequence (whole entry): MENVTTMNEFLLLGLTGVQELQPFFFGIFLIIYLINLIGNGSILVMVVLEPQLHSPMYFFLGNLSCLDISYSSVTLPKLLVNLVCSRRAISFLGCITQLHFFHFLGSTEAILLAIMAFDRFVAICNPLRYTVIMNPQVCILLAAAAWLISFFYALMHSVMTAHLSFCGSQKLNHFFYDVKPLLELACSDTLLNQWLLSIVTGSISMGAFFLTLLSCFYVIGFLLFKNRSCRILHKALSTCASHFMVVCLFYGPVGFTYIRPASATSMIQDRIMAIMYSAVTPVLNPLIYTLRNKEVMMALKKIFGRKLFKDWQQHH
In short: as §1

[8] = biological target: T8, OR13A1 (Homo sapiens) (UniProt Q8NGR1)
T8 sequence (whole entry): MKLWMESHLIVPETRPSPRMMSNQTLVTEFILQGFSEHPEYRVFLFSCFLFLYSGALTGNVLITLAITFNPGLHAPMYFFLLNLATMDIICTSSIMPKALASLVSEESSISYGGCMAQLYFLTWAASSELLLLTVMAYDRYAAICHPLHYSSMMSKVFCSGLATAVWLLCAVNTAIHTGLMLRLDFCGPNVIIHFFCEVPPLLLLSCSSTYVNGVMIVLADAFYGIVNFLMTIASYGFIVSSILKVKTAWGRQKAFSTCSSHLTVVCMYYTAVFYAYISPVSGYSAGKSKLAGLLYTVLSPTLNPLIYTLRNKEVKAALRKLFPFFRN
In short: as §1

[9] = biological target: T9, OR13C2 (Homo sapiens) (UniProt Q8NGS9)
T9 sequence (whole entry): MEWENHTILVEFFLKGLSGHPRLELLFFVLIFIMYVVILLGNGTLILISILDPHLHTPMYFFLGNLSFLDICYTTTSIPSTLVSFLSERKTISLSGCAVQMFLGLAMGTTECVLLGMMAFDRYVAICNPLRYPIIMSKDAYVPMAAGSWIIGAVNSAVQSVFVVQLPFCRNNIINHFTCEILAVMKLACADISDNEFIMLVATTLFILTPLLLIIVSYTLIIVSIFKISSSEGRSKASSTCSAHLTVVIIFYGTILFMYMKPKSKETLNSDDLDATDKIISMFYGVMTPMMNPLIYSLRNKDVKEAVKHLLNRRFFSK
In short: as §1

[10] = biological target: T10, OR13C3 (Homo sapiens) (UniProt Q8NGS6)
T10 sequence (whole entry): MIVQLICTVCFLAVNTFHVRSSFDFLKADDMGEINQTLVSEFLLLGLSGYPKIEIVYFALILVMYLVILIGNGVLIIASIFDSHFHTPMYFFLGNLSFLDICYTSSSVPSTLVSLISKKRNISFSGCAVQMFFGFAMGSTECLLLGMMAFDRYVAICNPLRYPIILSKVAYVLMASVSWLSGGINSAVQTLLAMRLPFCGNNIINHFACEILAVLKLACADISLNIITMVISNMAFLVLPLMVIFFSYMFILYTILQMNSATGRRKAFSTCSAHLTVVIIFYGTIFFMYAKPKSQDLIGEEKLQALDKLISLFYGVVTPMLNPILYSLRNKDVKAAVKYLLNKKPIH
In short: as §1

[11] = biological target: T11, OR13C4 (Homo sapiens) (UniProt Q8NGS5)
T11 sequence (whole entry): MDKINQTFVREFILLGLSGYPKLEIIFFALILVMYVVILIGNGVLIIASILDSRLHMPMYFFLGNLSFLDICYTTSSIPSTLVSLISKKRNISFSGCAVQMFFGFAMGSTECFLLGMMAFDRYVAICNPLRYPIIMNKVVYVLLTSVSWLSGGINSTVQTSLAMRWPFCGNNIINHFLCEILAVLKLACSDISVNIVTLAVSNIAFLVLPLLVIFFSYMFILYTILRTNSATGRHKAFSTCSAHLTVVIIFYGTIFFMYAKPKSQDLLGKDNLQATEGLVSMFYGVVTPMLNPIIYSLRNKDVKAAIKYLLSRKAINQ
In short: as §1

[12] = biological target: T12, OR13C5 (Homo sapiens) (UniProt Q8NGS8)
T12 sequence (whole entry): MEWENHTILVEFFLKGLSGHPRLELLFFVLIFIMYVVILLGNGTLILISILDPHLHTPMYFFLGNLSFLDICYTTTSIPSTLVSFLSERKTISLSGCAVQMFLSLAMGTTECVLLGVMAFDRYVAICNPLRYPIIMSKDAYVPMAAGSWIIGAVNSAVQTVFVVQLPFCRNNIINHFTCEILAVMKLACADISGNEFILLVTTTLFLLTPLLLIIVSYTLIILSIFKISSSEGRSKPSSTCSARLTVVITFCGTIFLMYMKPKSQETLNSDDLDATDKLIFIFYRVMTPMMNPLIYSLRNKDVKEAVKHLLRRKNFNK
In short: as §1

[13] = biological target: T13, OR13C8 (Homo sapiens) (UniProt Q8NGS7)
T13 sequence (whole entry): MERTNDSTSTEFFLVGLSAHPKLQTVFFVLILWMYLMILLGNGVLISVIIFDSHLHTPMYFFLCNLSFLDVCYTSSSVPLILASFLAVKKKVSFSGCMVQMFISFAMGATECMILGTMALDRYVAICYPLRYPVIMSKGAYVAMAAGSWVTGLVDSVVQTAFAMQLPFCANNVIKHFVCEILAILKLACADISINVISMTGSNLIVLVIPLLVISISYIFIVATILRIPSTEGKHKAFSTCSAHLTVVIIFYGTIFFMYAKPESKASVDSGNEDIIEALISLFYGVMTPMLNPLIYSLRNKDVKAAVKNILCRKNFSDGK
In short: as §1

[14] = biological target: T14, OR13C9 (Homo sapiens) (UniProt Q8NGT0)
T14 sequence (whole entry): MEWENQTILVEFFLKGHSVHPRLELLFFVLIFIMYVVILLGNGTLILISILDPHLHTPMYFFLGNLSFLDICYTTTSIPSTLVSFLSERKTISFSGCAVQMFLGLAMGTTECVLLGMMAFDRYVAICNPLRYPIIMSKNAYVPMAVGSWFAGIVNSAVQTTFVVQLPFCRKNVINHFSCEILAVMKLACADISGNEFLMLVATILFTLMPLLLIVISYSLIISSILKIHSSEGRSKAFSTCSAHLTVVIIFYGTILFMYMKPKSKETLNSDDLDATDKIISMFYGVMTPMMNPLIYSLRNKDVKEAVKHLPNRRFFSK
In short: as §1

[15] = biological target: T15, OR13D1 (Homo sapiens) (UniProt Q8NGV5)
T15 sequence (whole entry): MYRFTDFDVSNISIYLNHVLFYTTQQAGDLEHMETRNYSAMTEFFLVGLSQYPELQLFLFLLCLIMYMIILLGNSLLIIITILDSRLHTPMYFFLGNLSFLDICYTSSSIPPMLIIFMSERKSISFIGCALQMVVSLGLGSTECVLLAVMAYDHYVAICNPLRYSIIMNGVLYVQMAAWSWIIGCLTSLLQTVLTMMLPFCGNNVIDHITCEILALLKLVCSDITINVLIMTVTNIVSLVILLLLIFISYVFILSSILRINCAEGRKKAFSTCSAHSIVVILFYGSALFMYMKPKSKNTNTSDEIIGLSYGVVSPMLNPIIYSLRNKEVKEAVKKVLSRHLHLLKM
In short: as §1

[16] = biological target: T16, OR13F1 (Homo sapiens) (UniProt Q8NGS4)
T16 sequence (whole entry): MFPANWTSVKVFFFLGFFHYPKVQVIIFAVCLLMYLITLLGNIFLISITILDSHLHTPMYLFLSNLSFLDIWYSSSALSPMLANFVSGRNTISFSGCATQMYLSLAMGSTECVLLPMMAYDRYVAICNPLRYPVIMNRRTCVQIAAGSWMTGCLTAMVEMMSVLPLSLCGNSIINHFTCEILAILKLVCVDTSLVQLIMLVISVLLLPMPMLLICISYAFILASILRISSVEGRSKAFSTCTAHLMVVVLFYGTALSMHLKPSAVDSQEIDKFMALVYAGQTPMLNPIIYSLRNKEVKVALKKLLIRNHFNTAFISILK
In short: as §1

[17] = biological target: T17, OR13G1 (Homo sapiens) (UniProt Q8NGZ3)
T17 sequence (whole entry): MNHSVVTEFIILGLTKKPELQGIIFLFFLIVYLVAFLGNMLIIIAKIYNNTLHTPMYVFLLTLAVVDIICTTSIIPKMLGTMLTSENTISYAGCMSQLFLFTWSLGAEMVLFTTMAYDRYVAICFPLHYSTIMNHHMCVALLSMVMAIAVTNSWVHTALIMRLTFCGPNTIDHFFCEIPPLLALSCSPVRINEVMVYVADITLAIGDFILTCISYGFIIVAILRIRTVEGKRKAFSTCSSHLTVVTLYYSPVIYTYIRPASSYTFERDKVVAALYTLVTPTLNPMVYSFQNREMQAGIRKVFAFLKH
In short: as §1

Measured: odorant receptor agonist call

CC1=C(O)C(=O)C(C)O1 (configuration not stated)
inactive: all assays above
